Experiments:
[1] = test system: patients with metastatic castration-resistant prostate cancer; test: Treatment-related adverse events; format: in vivo, human; details: Total N=15, with enzalutamide
Method in brief: (§1)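 Open-label, single-centre 3+3 escalation in mCRPC. Capivasertib was given b.i.d. 4/7, starting at 320 mg with predefined escalation and de-escalation. A 7-day cycle 0 (single dose on D1) preceded 28-day cycles of capivasertib plus enzalutamide 160 mg daily. MTD/RP2D was the highest level with ≥6 patients and <1/3 with DLT. AEs were graded by CTCAE v4.0 from first dose to 30 days post-discontinuation. All treated patients were included.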

[2] = test system: patients with metastatic castration-resistant prostate cancer; test: Phase I dose escalation; format: in vivo, human
Method in brief: as §1

pSer9 GSK3β = test: Pharmacodynamics: phosphorylated Ser9 GSK3β in platelet-rich plasma; format: in vivo, human; details: 400 mg alone (cycle 0)
Method in brief: (§2)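 mCRPC patients took a single capivasertib dose on cycle 0 day 1, followed by PK and PD sampling. Combination with enzalutamide 160 mg daily began at C1D1, with capivasertib b.i.d. on a 4/7 schedule. Platelet-rich plasma and hair follicles were assayed for pSer9 and total GSK3β and for pThr246 and total PRAS40. Statistics used one-way ANOVA with […] and Dunnett's tests, with P<0.05 as significant.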

patients = details: 4 days on and 3 days off every week (4/7); cited from earlier work
pThr246 PRAS40 = test: Pharmacodynamics: phosphorylated Thr246 PRAS40 in hair follicles; format: in vivo, human
Method in brief: as §2

pERK = test: IHC for pERK expression in tumour biopsies; format: in vivo, human; details: with enzalutamide, including two of the responders
[3] = Plasma pharmacokinetics of capivasertib; format: in vivo, human
Method in brief: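 Venous blood was sampled serially up to 48 h post-dose on C0D1 (capivasertib alone) and on C2D1, C2D4 and C2D11 (with enzalutamide). Cmax, Tmax and AUC8h were derived. Geometric means of dose-normalised Cmax and AUC8h were compared between cycle 2 and cycle 0.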

[4] = test system: metastatic prostate cancer patients; details: overall population; marked benefit for PTEN loss; cited from earlier work

NC1(C(=O)N[C@@H](CCO)c2ccc(Cl)cc2)CCN(c2nc[nH]c3nccc2-3)CC1 [capivasertib]
Hyper-glycaemia, Grade 3/4 [1]: 26.7%
patients experiencing a DLT (maculopapular rash) ([2]; 400 mg b.i.d., with enzalutamide): 1/6
RP2D (recommended phase II dose) ([2]; 4/7 schedule, with enzalutamide 160 mg daily): 400 mg b.i.d.
fatal SAEs ([2]; all dose levels): no fatal SAEs
patients with dosing interruption or reduction ([2]; beyond cycle 1, six of fourteen patients): 42.9%
dosing interruptions or reductions due to AEs ([2]; during the DLT period, five of nine patients): 55.6%
AEs judged to be treatment-related ([2]; of 259 AEs, safety population): 42.5%
AEs reported ([2]; safety population, all dose levels): 259
mean decrease in pGSK3β compared with baseline (pSer9 GSK3β; 2 h after dose): 56%
mean decrease in pGSK3β compared with baseline (pSer9 GSK3β; 4 h after dose): 44%
mean decrease in pGSK3β compared with baseline (pSer9 GSK3β; 8 h after dose): 22%
single-agent recommended phase II dose (RP2D) (patients): 480 mg b.i.d.
mean percentage reduction in PRAS40 (pThr246 PRAS40; 320 mg with enzalutamide): −34%
mean percentage reduction in PRAS40 (pThr246 PRAS40; 320 mg without enzalutamide): 38%
mean percentage reduction in PRAS40 (pThr246 PRAS40; 400 mg with enzalutamide): 22%
mean percentage reduction in PRAS40 (pThr246 PRAS40; 400 mg without enzalutamide): 23%
mean percentage reduction in PRAS40 (pThr246 PRAS40; 480 mg with enzalutamide): 40%
mean percentage reduction in PRAS40 (pThr246 PRAS40; 480 mg without enzalutamide): 26%
pERK expression by IHC, post-treatment vs baseline (pERK): increased after treatment in three patients
patients in whom enzalutamide decreased both Cmax and AUC ([3]; compared with capivasertib monotherapy): 11 out of 13
approximate mean decrease of Cmax and AUC ([3]; cycle 2 (with enzalutamide) compared with cycle 0 (monotherapy)): ~40%

CC(C)NC[C@@H](C(=O)N1CCN(c2ncnc3c2[C@H](C)C[C@H]3O)CC1)c1ccc(Cl)cc1 [ipatasertib]
rPFS, abiraterone with vs without ipatasertib [4]: improved rPFS
